The values below come from ChEMBL document CHEMBL3526048, “In vitro metabolism of rivoglitazone, a novel peroxisome proliferator-activated receptor γ agonist, in rat, monkey, and human liver microsomes and freshly isolated hepatocytes” (Drug Metab Dispos, 2011).

Common to all, as to format: ADME
The target of series [1] is T1, UDP-glucuronosyltransferase 1A4 (Homo sapiens, UniProt P22310).
T1 sequence (P22310 whole entry): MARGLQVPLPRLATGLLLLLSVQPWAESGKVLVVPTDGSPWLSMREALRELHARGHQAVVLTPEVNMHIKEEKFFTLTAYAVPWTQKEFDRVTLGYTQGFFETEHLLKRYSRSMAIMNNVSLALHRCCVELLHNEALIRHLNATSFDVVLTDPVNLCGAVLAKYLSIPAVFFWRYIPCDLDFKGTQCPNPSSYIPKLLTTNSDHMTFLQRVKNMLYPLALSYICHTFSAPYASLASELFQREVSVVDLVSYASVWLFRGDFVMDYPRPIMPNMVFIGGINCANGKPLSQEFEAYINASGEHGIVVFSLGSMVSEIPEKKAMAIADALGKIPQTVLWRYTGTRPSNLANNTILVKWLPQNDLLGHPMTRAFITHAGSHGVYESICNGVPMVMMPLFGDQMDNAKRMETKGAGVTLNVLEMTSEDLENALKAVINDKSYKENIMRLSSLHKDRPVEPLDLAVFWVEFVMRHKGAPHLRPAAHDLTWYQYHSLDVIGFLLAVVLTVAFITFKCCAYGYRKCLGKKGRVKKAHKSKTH
The series is described as follows: Activity of human UGT1A4 expressed in microsomes isolated from baculovirus infected insect cell assessed as enzyme-mediated (2S,3S,4S,5R,6R)-6-((1-carboxy-2-(4-((6-methoxy-1-methyl-1H-benzo[d]imidazol-2-yl)methoxy)phenyl)ethylthio)carbonylamino)-3,4,5-trihydroxytetrahydro-2H-pyran-2-carboxylic acid formation at 20 uM after 4 hrs by radio-HPLC/LC-MS/MS analysis in presence of UDPGA.

The target of series [2] is T2, UDP-glucuronosyltransferase 1A3 (Homo sapiens, UniProt P35503).
T2 sequence (P35503 whole entry): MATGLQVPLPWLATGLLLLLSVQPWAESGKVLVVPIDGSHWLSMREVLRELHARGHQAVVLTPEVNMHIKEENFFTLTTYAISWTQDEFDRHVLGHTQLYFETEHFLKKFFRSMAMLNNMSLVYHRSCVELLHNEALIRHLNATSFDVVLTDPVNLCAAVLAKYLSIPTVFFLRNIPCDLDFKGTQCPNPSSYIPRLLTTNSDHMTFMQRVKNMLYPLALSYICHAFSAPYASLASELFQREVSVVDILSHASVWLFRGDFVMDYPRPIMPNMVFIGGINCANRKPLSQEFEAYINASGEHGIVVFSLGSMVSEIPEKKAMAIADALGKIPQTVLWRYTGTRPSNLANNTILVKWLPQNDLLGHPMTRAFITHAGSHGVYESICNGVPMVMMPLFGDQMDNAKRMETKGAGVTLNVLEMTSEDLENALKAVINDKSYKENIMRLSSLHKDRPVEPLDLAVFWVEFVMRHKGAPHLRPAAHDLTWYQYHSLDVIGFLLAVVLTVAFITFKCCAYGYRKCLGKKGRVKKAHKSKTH
The series is described as follows: Activity of human UGT1A3 expressed in microsomes isolated from baculovirus infected insect cell assessed as enzyme-mediated 2-mercapto-3-(4-((6-methoxy-1-methyl-1H-benzo[d]imidazol-2-yl)methoxy)phenyl)propanoic acid formation at 20 uM after 4 hrs by radio-HPLC/LC-MS/MS analysis in presence of UDPGA, UDPGA/SAM and NADPH-generating system in presence of UDPGA and UDPGA/SAM. In short, it runs like this:
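Alamethicin (50 μg/mg protein, 15 min on ice) pretreated expressed human UGT microsomes (1 mg/ml protein) from baculovirus-infected insect cells. Incubation with [¹⁴C]rivoglitazone (20 μM) in 100 mM Tris-HCl (pH 7.5) with 10 mM MgCl₂, started by 5 mM UDPGA, 4 h at 37°C with shaking. UGT insect-cell control supersomes were run alongside. Acetonitrile stop, concentrated supernatant analysed by radio-HPLC, LC-MS and LC-MS/MS.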

In series [3] the target is T3, Cytochrome P450 2C8 (Homo sapiens, UniProt P10632).
T3 sequence (P10632 whole entry): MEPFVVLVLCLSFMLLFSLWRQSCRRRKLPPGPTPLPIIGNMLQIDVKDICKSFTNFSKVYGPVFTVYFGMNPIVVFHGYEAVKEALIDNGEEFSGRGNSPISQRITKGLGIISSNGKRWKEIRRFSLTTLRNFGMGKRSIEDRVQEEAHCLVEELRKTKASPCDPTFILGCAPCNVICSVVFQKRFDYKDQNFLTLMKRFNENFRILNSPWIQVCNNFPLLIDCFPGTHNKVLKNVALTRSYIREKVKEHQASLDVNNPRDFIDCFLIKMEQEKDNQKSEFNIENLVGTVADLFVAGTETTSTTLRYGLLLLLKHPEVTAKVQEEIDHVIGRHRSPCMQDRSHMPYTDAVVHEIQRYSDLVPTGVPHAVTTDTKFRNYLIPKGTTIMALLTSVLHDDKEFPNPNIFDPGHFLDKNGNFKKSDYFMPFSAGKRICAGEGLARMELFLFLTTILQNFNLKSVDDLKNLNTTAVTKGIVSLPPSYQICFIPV
The series is described as follows: Activity of human CYP2C8 expressed in microsomes isolated from baculovirus infected insect cell assessed as enzyme-mediated 2-mercapto-3-(4-((6-methoxy-1-methyl-1H-benzo[d]imidazol-2-yl)methoxy)phenyl)propanamide formation at 20 uM after 2 hrs by radio-HPLC/LC-MS/MS analysis in presence of NADPH-generating system and NADPH-generating system/SAM. In a few lines: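 Baculovirus/insect-cell microsomes expressing single human CYPs, 1 mg/ml protein, with 50 mM potassium phosphate (pH 7.4) or 100 mM Tris-HCl (pH 7.5). NADPH-generating system: 2 mM NADP⁺, 20 mM glucose 6-phosphate, 2 units/ml G6PDH, 10 mM MgCl₂. [¹⁴C]rivoglitazone at 20 μM, 2 h at 37°C with shaking. Control used insect-cell control supersomes. Stopped with acetonitrile; supernatant concentrated under nitrogen; metabolites analysed by radio-HPLC, LC-MS and LC-MS/MS.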

The target of series [4] is T4, Cytochrome P450 3A4 (Homo sapiens, UniProt P08684). The series is described as follows: Activity of human CYP3A4 expressed in microsomes isolated from baculovirus infected insect cell assessed as enzyme-mediated 5-hydroxy-5-(4-((6-methoxy-1-methyl-1H-benzo[d]imidazol-2-yl)methoxy)benzyl)thiazolidine-2,4-dione formation at 20 uM after 2 hrs by radio-HPLC/LC-MS/MS analysis in presence of NADPH-generating system and NADPH-generating system/SAM.

For series [5], the target named is T4, Cytochrome P450 3A4. The series is described as follows: Activity of human CYP3A4 expressed in microsomes isolated from baculovirus infected insect cell assessed as enzyme-mediated compound formation treated with [14C]-rivoglitazone at 20 uM after 2 hrs by radio-HPLC/LC-MS/MS analysis in presence of NADPH-generating system. In a few lines:
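Baculovirus-insect-cell microsomes expressing the human CYP (1 mg/ml protein) were incubated with [14C]rivoglitazone (20 μM) in 50 mM potassium phosphate (pH 7.4) or 100 mM Tris-HCl (pH 7.5) with an NADPH-generating system (2 mM NADP+, 20 mM glucose 6-phosphate, 2 units/ml G6PDH, 10 mM MgCl2) for 2 h at 37°C. Insect-cell control supersomes served as the control. Reactions were stopped with acetonitrile, and the concentrated supernatants were analysed by radio-HPLC, LC-MS and LC-MS/MS.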

Structures are written as SMILES.

T4 sequence (P08684 whole entry): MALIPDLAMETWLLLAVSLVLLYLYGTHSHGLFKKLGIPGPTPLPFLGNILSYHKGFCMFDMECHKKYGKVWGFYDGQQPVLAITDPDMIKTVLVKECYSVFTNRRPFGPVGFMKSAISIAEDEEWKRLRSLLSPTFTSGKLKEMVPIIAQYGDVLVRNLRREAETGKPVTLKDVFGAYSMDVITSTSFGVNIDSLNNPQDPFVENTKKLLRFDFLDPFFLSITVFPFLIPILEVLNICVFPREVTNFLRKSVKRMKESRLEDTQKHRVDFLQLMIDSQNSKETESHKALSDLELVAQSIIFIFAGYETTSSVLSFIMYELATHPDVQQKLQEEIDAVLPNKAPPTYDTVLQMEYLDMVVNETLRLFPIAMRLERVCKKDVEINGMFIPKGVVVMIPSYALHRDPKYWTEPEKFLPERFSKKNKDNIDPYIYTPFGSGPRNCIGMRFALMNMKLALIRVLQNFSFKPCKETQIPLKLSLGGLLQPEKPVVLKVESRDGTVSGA

For the molecule `COc1ccc2nc(COc3ccc(C[14CH]4SC(=O)NC4=O)cc3)n(C)c2c1.Cl` (racemic), the Drug metabolism result is given as “metabolite_not_detected” in series [1], “metabolite_detected” in series [2], “metabolite_detected” in series [3] and “metabolite_detected” in series [4].

As for `COc1ccc2nc(COc3ccc(CC(S)C(=O)O)cc3)n(C)c2c1` (stereo not given), in series [5], the Drug metabolism entry is given as “metabolite_detected”.
